The record followed here is ChEMBL document CHEMBL2396515, “Quercetin-POC conjugates: Differential stability and bioactivity profiles between breast cancer (MCF-7) and colorectal carcinoma (HCT116) cell lines” (Bioorg Med Chem, 2013).

Series [1] has as its system HCT-116. The series is described as follows: Drug metabolism in human HCT116 cells assessed as quercetin-glucuronide level at 30 uM after 3 hrs by HPLC analysis. It counts as ADME, cell-based. As to conditions: hct-116, 3 h. In short, it runs like this: (§1)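 MCF-7 or HCT116 cells were seeded at 2×10^5 per well and grown 24 h at 37 °C, 5% CO2, then given 30 µM conjugate. At 1, 3, 6 and 12 h cells were PBS-washed, trypsinized, sonicated and filtered. Lysates were run on C18 HPLC (UV 340 nm). Each species is reported as a percentage of integrated peak area; peaks were identified by MALDI-TOF MS.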

Series [2] relates to HCT-116. The series is described as follows: Drug metabolism in human HCT116 cells assessed as quercetin-glucuronide level at 30 uM after 6 hrs by HPLC analysis. The format is ADME, cell-based. As to conditions: hct-116, 6 h. In short, it runs like this:
as §1

Series [3] in a line: Metabolic stability in human HCT116 cells assessed as compound remaining at 30 uM after 1 hr by HPLC analysis. The format is ADME, cell-based, HCT-116. As to conditions: read-out: Stability. In a few lines:
as §1

Series [4] has as its system HCT-116. Kind of series: Drug metabolism in human HCT116 cells assessed as quercetin sulfate level at 30 uM after 12 hrs by HPLC analysis. It counts as ADME, cell-based. Conditions: hct-116, 12 h. In a few lines: as §1
Series [5] relates to MCF7. The series is described as follows: Drug metabolism in human MCF7 cells assessed as quercetin-glucuronide level at 30 uM after 12 hrs by HPLC analysis. Conditions: mcf7, 12 h. The format is ADME, cell-based. In short, it runs like this:
as §1

Series [6] deals with MCF7. Kind of series: Drug metabolism in human MCF7 cells assessed as quercetin sulfate level at 30 uM after 1 hr by HPLC analysis. The format is ADME, cell-based. As to conditions: mcf7, 1 h. In short, it runs like this:
as §1

Series [7] is described as follows: Metabolic stability in human HCT116 cells assessed as compound remaining at 30 uM after 3 hrs by HPLC analysis. It counts as ADME, cell-based, HCT-116. As to conditions: read-out: Stability. In a few lines:
as §1

Series [8] has as its system HCT-116. The series is described as follows: Drug metabolism in human HCT116 cells assessed as quercetin level at 30 uM after 3 hrs by HPLC analysis. The format is ADME, cell-based. As to conditions: hct-116, 3 h. In short, it runs like this: as §1
Series [9] has as its system HCT-116. Kind of series: Cytotoxicity against human HCT116 cells at 1 to 100 uM after 12 hrs by MTT assay. The format is functional, cell-based. In a few lines: (§2)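 MCF-7 or HCT116 cells were seeded at 5×10^3 per well in DMEM with 10% FBS and grown 1 day at 37 °C, 5% CO2. Compounds in 1% DMSO were added at 1, 5, 10, 50, 100 or 250 µM. Viability was read by MTT after 12 h; each assay was done three times.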
For orientation: Tetrazolium assays rely on reduction of a dye to a coloured formazan, in cell work by metabolically active cells.

Series [10] relates to HCT-116. The series is described as follows: Drug metabolism in human HCT116 cells assessed as 7-O-POC-Q level at 30 uM after 3 hrs by HPLC analysis. The format is ADME, cell-based. As to conditions: hct-116, 3 h. In a few lines:
as §1

Series [11] is described as follows: Metabolic stability in human HCT116 cells assessed as compound remaining at 30 uM after 12 hrs by HPLC analysis. The format is ADME, cell-based, HCT-116. Conditions: read-out: Stability. In short, it runs like this:
as §1

Series [12] has as its system MCF7. Kind of series: Drug metabolism in human MCF7 cells assessed as 3-O-POC-Q level at 30 uM after 12 hrs by HPLC analysis. It counts as ADME, cell-based. As to conditions: mcf7, 12 h. In short, it runs like this:
as §1

For series [13], the system named is HCT-116. Kind of series: Drug metabolism in human HCT116 cells assessed as 7-O-POC-Q level at 30 uM after 12 hrs by HPLC analysis. Conditions: hct-116, 12 h. It counts as ADME, cell-based. In a few lines:
as §1

The subject of series [14] is HCT-116. Kind of series: Drug metabolism in human HCT116 cells assessed as quercetin-glucuronide level at 30 uM after 12 hrs by HPLC analysis. As to conditions: hct-116, 12 h. It counts as ADME, cell-based. In a few lines:
as §1

The test system of series [15] is MCF7. The series is described as follows: Drug metabolism in human MCF7 cells assessed as quercetin sulfate level at 30 uM after 12 hrs by HPLC analysis. As to conditions: mcf7, 12 h. It counts as ADME, cell-based. In a few lines: as §1
Series [16] can be described thus: Half life of the compound in PBS buffer at pH 7.4 at 50 uM by HPLC analysis. The format is physicochemical. In a few lines: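 Compound at 50 µM in PBS pH 7.4, incubated at 37 °C. Aliquots were drawn at 0, 1, 3, 6, 12, 24, 48 and 96 h and analysed by C18 reverse-phase HPLC with an acetonitrile/0.1% formic acid gradient, detected by UV at 340 nm.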
A short description of series [17]: Metabolic stability in human MCF7 cells assessed as compound remaining at 30 uM after 3 hrs by HPLC analysis. It counts as ADME, cell-based. Conditions: read-out: Stability. In a few lines: as §1
The subject of series [18] is HCT-116. The series is described as follows: Drug metabolism in human HCT116 cells assessed as 7-O-POC-Q level at 30 uM after 1 hr by HPLC analysis. The format is ADME, cell-based. Conditions: hct-116, 1 h. In a few lines: as §1
Series [19] in a line: Metabolic stability in human MCF7 cells assessed as compound remaining at 30 uM after 1 hr by HPLC analysis. It counts as ADME, cell-based. As to conditions: read-out: Stability. In a few lines: as §1
The subject of series [20] is MCF7. Kind of series: Drug metabolism in human MCF7 cells assessed as 7-O-POC-Q level at 30 uM after 6 hrs by HPLC analysis. It counts as ADME, cell-based. As to conditions: mcf7, 6 h. In short, it runs like this: as §1
Series [21] relates to MCF7. Kind of series: Drug metabolism in human MCF7 cells assessed as 7-O-POC-Q level at 30 uM after 3 hrs by HPLC analysis. The format is ADME, cell-based. As to conditions: mcf7, 3 h. In short, it runs like this: as §1
In series [22] the test system is MCF7. Kind of series: Cytotoxicity against human MCF7 cells at 1 to 100 uM after 12 hrs by MTT assay. It counts as functional, cell-based. In short, it runs like this:
as §2

Series [23] relates to MCF7. Kind of series: Metabolic stability in human MCF7 cells assessed as compound remaining at 30 uM after 12 hrs by HPLC analysis. The format is ADME, cell-based. As to conditions: mcf7, 12 h. In short, it runs like this: as §1
Series [24] can be described thus: Drug degradation in DMEM cell-free cell culture medium assessed as formation of 3-O-POC-Q at 50 uM after 24 hrs by HPLC analysis. The format is physicochemical. In short, it runs like this:
(§3)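 Conjugates diluted from a 10 mM DMSO stock to 50 µM final in cell-free culture medium (DMEM with 10% FBS), held at 37 °C. Samples were taken at 0, 1, 3, 6, 12, 24, 48 and 96 h, vortexed, and run on C18 reverse-phase HPLC with an acetonitrile/0.1% formic acid gradient at 1 mL/min, detected by UV at 340 nm.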

Series [25] concerns HCT-116. The series is described as follows: Drug metabolism in human HCT116 cells assessed as quercetin level at 30 uM after 6 hrs by HPLC analysis. Conditions: hct-116, 6 h. It counts as ADME, cell-based. In a few lines: as §1
The subject of series [26] is HCT-116. Kind of series: Drug metabolism in human HCT116 cells assessed as quercetin-glucuronide level at 30 uM after 1 hr by HPLC analysis. The format is ADME, cell-based. As to conditions: hct-116, 1 h. In short, it runs like this: as §1
Series [27] is described as follows: Metabolic stability in human MCF7 cells assessed as compound remaining at 30 uM after 6 hrs by HPLC analysis. Conditions: read-out: Stability. It counts as ADME, cell-based. In a few lines:
as §1

For series [28], the system named is MCF7. The series is described as follows: Drug metabolism in human MCF7 cells assessed as quercetin level at 30 uM after 12 hrs by HPLC analysis. The format is ADME, cell-based. As to conditions: mcf7, 12 h. In short, it runs like this: as §1
Series [29] can be described thus: Solubility of the compound in PBS buffer at 0.5 to 300 uM. The format is physicochemical. In a few lines:
(§4)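 DMSO stocks ([…]–10 mM) were serially diluted into PBS pH 7.4 or DMEM with 10% FBS to final 0.5, 5, 25, 50, 100, 200 µM (2% DMSO) and 300 µM (3% DMSO). Solubility was judged by forward light scattering in a laser nephelometer.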

Series [30] in a line: Solubility of the compound in DMEM cell-free cell culture medium up to 100 uM. The format is physicochemical. In short, it runs like this: as §4
Series [31] has as its system HCT-116. The series is described as follows: Drug metabolism in human HCT116 cells assessed as quercetin sulfate level at 30 uM after 3 hrs by HPLC analysis. It counts as ADME, cell-based. Conditions: hct-116, 3 h. In short, it runs like this: as §1
The test system of series [32] is HCT-116. Kind of series: Drug metabolism in human HCT116 cells assessed as quercetin level at 30 uM after 1 hr by HPLC analysis. The format is ADME, cell-based. As to conditions: hct-116, 1 h. In short, it runs like this: as §1
Series [33] concerns HCT-116. The series is described as follows: Drug metabolism in human HCT116 cells assessed as 7-O-POC-Q level at 30 uM after 6 hrs by HPLC analysis. As to conditions: hct-116, 6 h. It counts as ADME, cell-based. In short, it runs like this:
as §1

Series [34] can be described thus: Half life of the compound in DMEM cell-free cell culture medium at 50 uM by HPLC analysis. It counts as physicochemical. In a few lines:
as §3

Series [35] has as its system HCT-116. The series is described as follows: Drug metabolism in human HCT116 cells assessed as quercetin sulfate level at 30 uM after 6 hrs by HPLC analysis. It counts as ADME, cell-based. Conditions: hct-116, 6 h. In short, it runs like this:
as §1

Series [36] relates to MCF7. The series is described as follows: Drug metabolism in human MCF7 cells assessed as 7-O-POC-Q level at 30 uM after 12 hrs by HPLC analysis. The format is ADME, cell-based. As to conditions: mcf7, 12 h. In a few lines:
as §1

The test system of series [37] is HCT-116. The series is described as follows: Drug metabolism in human HCT116 cells assessed as quercetin sulfate level at 30 uM after 1 hr by HPLC analysis. It counts as ADME, cell-based. As to conditions: hct-116, 1 h. In short, it runs like this: as §1
Series [38] is described as follows: Metabolic stability in human HCT116 cells assessed as compound remaining at 30 uM after 6 hrs by HPLC analysis. The format is ADME, cell-based, HCT-116. Conditions: read-out: Stability. In short, it runs like this:
as §1

Calls of active or inactive are those of the source. No cut-off for these calls is given here.

`CC(C)OC(=O)OCOc1cc(O)c2c(=O)c(OCOC(=O)OC(C)C)c(-c3ccc(O)c(O)c3)oc2c1`: the Stability result in the series on HCT-116 [1], in the series with HCT-116 [2], in the series with HCT-116 [4], in the series with MCF7 [5], in the series with MCF7 [6] and in the series on HCT-116 [8] was “Stable” throughout. In addition, the Stability entry with HCT-116 [10], with MCF7 [12], in the series on HCT-116 [13], in the series with HCT-116 [14], with MCF7 [15] and in the series with HCT-116 [18] was “Stable” each time. Also, the Stability result in the series with MCF7 [20], in the series on MCF7 [21], with MCF7 [23], in the series with HCT-116 [25], with HCT-116 [26] and with MCF7 [28] was “Stable” throughout. The Stability entry with HCT-116 [31], in the series with HCT-116 [32], in the series on HCT-116 [33], with HCT-116 [35], in the series with MCF7 [36] and in the series on HCT-116 [37] was “Stable” each time. For the same compound, the values for the remaining at 1 h, 30 µM in [3] and in [19] were 64% and 25%, respectively. In addition, the remaining at 3 h, 30 µM in series [7] worked out at 47%; in series [17], 6%. Moreover, the outcome in the series with HCT-116 [9] and with MCF7 [22] was Active. The remaining at 12 h, 30 µM in [11] was 3%. Also, the half-life at 50 µM in [16] is above 96 h; in [34], 24 h. Moreover, the Drug degradation entry in [24] is on record as “Active”. The remaining at 6 h, 30 µM is 1% in [27] and 20% in series [38]. The results for the solubility entry in [29] and in series [30] were “Insoluble” and “soluble”, respectively.

Take `O=c1c(O)c(-c2ccc(O)c(O)c2)oc2cc(O)cc(O)c12` [QUERCETIN]: the outcome in the series on HCT-116 [9] and with MCF7 [22] was Active. For the same compound, the figures for the half-life at 50 µM in series [16] and in series [34] were 10 h and below 0.5 h, respectively.

As usually defined, the half-life is how long it takes for the measured level to halve.
